# STAT3 inh – STAT3 signaling inhibition; U3A cells, IL-6 STAT3-luciferase reporter, luminescence; host cell line lacks STAT1; inhibition, % at 5.5 µM; 190,000 tested, 0.89% active; AID 862;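 active = inhibition above the mean inhibition across all screened compounds plus 3 SD, cut at about 44% in these data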;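 also: 0% = DMSO only wells and 100% = 100 µM nifuroxazide control wells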
# NF-kB expr up – raises NF-kB expression in human neuronal cells | 190,000 tested, 1.6% active | fold change at 12.5 µM | AID 1239 | NF-kB reporter expression; hits give high values; in the data active = fold change above about 3.3
# STAT1 activator – increases IFN-gamma driven STAT1 reporter signal; activation (% of control), % at 5.5 µM; 200,000 tested, 2.6% active; NIH 3T3 STAT1-luciferase reporter, luminescence; 100% = IFN-gamma alone, no compound;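 active = activation above the screen-wide mean activation plus 3 SD, cut at about 130% in these data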;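 also: raw ratio to IFN-gamma control signal so 100% means no change and 0% no light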
# APP 5'UTR act – APP 5'UTR luciferase reporter activation; AID 1276; 190,000 tested, 1% active; SH-SY5Y APP 5'UTR luciferase reporter, luminescence; zero percent = DMSO vehicle wells; activation, % at 2 µM;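 active = activation above a set limit, based on mean plus 3 SD of controls, cut at about 140% in these data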
# STAT1 inh – inhibitors of IFN-gamma induced STAT1 signaling | NIH 3T3 STAT1-luciferase reporter, luminescence | AID 920 | 200,000 tested, 0.35% active | inhibition, % at 5.5 µM;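 active = inhibition above a set limit, the mean inhibition across all tested compounds plus 3 SD, cut at about 34% in these data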;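 also: 0% = IFN-gamma with DMSO and 100% = IFN-gamma with 300 µM nifuroxazide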
# STAT3 activator – increases IL-6 driven STAT3 reporter signal; U3A cells, IL-6 STAT3-luciferase reporter, luminescence; 100% = signal with IL-6 EC80 alone; activation (% of control), % at 5.6 µM; 190,000 tested, 0.91% active; AID 871;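 active = activation above the screen-wide mean of compound activation plus 3 SD, cut at about 130% in these data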;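 also: 0% = background luminescence of wells with medium and substrate only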
#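 Material: human U3A cells carrying STAT3-luciferase construct. Measured by: reporter luminescence signal. Timing: compound 1 h, then IL-6 6 h at 37 °C.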
# An asterisk follows results filed as active; . = not tested or not shown. Shown are actives, neighbours in structure and some others; about 4.9% of the full set was active somewhere.
SMILES,STAT3 inh,NF-kB expr up,STAT1 activator,APP 5'UTR act,STAT1 inh,STAT3 activator
O=C(N/N=C\c1ccc2c(c1)OCO2)c1ccco1,-7,2.4,147*,97,-51,102
COCC(C)n1c(C)cc(C(=O)COC(=O)c2n[nH]c3ccccc23)c1C (configuration not stated),20,0.7,116,143*,-17,87
COc1ccc(CC(=O)Nc2ccc(-c3cn4ccccc4n3)cc2)cc1OC,17,1.4,111,7,-12,85
CCN(CC)CCC(C)OC(c1ccccc1)c1ccccc1 (configuration not stated),-1,1.2,98,3,0,107
COc1ccc(-c2cc(C(=O)NCc3cccnc3)no2)cc1,-10,2.3,115,.,-16,113
O=C(CCc1nc2ccccc2s1)Nc1ccccc1,8,0.97,96,-1,5,89
COC(=O)c1c(NC(=O)COC(=O)CCc2ccc(S(=O)(=O)N3CCOCC3)cc2)sc2c1CCC2,-8,0.76,99,-12,2,110
COc1cc2c(cc1NC(=O)C(C)N1CCN(S(=O)(=O)c3ccc(C)c(C)c3)CC1)oc1ccccc12 (configuration not stated),-3,0.88,99,12,1,102
CC(Oc1cc(Cl)ccc1Cl)C(=O)N/N=C\c1ccnn1C (configuration not stated),-16,1.2,96,-2,5,111
COc1ccc(-n2nc3c(c2NC(=O)c2ccc(S(=O)(=O)N4CCOCC4)cc2)CS(=O)(=O)C3)cc1,-8,1.4,92,29,8,108
COc1ccc2sc(NC(=O)CC(C)C)nc2c1,24,3.5*,146*,94,-51,80
CCOC(=O)CNC(=O)c1sc(NC(=O)c2ccccc2F)nc1C,0,2.5,129*,91,-31,102
COc1ccc(-n2c(C)cc(C(=O)CSc3ccc(NC(C)=O)cc3)c2C)cc1,-1,1.3,106,7,-7,102
CC(OCC(O)CN(C)Cc1nc2ccccc2c(=O)[nH]1)c1ccc(Cl)cc1 (configuration not stated),0,1,101,-5,-2,102
Cc1nc(-c2ccc(C(=O)Nc3ccccc3F)cc2)cs1,88*,3.4*,31,112,75*,25
CC(C)n1cnc2cc(NCc3nc4ccccc4n3C)ccc21,-4,1.2,150*,186*,-55,107
c1ccc(OCCSc2nnc3sc4ccccc4n23)cc1,87*,1.4,54,120,50*,31
Clc1ccc(C2=Nn3c(nnc3-c3cc(-c4ccccc4)n[nH]3)SC2)cc1,15,0.96,105,-3,-10,94
Cc1ccc(C)c(Nc2nc(N)c3ccccc3n2)c1,30,1.1,124,184*,-30,79
COc1ccc(-c2cc(CNC(=O)CN3CCN(C)CC3)on2)cc1,-4,1,79,9,23,108
Cc1ccc(CN2CCN(CC(C)C)C(CCO)C2)s1 (configuration not stated),-8,2.6,135*,76,-37,112
O=C(CCCOc1ccccc1)Nc1ccc(Cl)cn1,9,1.1,110,22,-12,95
Cc1ccc(CNC(=O)CSCc2cccc(F)c2)cc1,3,1.2,119,3,-21,109
N#Cc1c(NC(=O)c2cnccn2)sc2c1CCCC2,-4,0.93,140*,51,-45,103
COCCNc1ncnc2c1cnn2-c1ccc(Cl)cc1,25,7.4*,156*,197*,-62,85
SMILES,STAT3 inh,NF-kB expr up,STAT1 activator,APP 5'UTR act,STAT1 inh,STAT3 activator
Cc1ccccc1-c1nc(-c2ccccn2)no1,99*,1.2,29,91,77*,24
O=C(/C=C/c1ccc2c(c1)OCO2)c1ccc[nH]1,-9,1.4,118,188*,-21,107
Cc1ccc(NC(=O)c2ccccc2-c2ccccc2C(=O)O)cc1,1,1.1,104,-2,-2,97
O=C(O)c1cn(Cc2ccccn2)c(=O)c2ccccc12,-6,0.94,109,152*,-10,107
COc1cc(NC(=O)c2cccc(C)c2)c(Cl)cc1[N+](=O)[O-],30,1.2,100,10,0,79
CC(C)N(Cc1cnn(C)c1)Cc1nc(Cc2ccccc2Cl)no1,4,1,95,8,3,99
Cc1nn(-c2ccccc2)c2c1C(c1c(C)[nH]c(C#N)c1C)C(C#N)=C(N)O2 (configuration not stated),-37,1,100,4,0,134*
Cc1ccc(NC(=O)N/C=C/c2ccccc2)cc1,-4,1.5,146*,105,-50,103
CCOc1cc(CNc2ccc(N3CCCCC3)cc2)cc(Br)c1OCC(=O)NC(C)(C)C,10,0.91,89,9,12,94
CC1CCN(C(=O)c2ccc(COc3ccccc3Cl)o2)CC1,0,1.1,103,4,-3,104
O=C(Nc1ccccc1)Nc1ccc2ncoc2c1,0,1.8,132*,65,-37,107
Cc1ccc(-c2nc3cccnc3s2)cc1NS(C)(=O)=O,.,1.1,139*,61,-45,.
Cc1cccc(C)c1OC(=O)CCN1C(=O)C2C3C=CC(C4CC34)C2C1=O (configuration not stated),-2,0.83,92,8,7,105
Cc1nnc(SCC(=O)N2c3ccccc3C(C)(c3ccccc3)CC2(C)C)s1 (configuration not stated),-10,1.1,101,-12,-1,106
CCC(=O)Nc1nc2cc(OC)ccc2s1,6,3.6*,140*,87,-44,100
CS(=O)(=O)N1CCC(Oc2ccccc2C(=O)N2CCNC(=O)C2)CC1,-10,1,80,-16,19,115
Oc1ccccc1OCc1nc2ccccc2s1,17,3.4*,107,154*,-7,87
CCc1ccc(-c2c(C)sc(NC(C)=O)c2C(N)=O)cc1,4,0.93,103,17,-3,102
COc1ccc(CCNCc2ccc(OCc3ccc(Cl)nc3)c(OC)c2)cc1OC,-1,0.73,95,-7,5,101
CCC(=O)Nc1nc2ccc3nc(C)sc3c2s1,7,3.5*,149*,28,-54,102
Cc1nc(SCc2ccc(Cl)c(Cl)c2)ncc1C(=O)O,6,1.3,99,3,1,97
Cc1ccc(/C(N)=N/OC(=O)c2cccc(F)c2)cc1,-34,4.6*,137*,15,-40,128
CCOC(=O)c1c(NC(=O)COC(=O)CNC(=O)c2ccco2)sc(C(C)=O)c1C,3,1.1,100,1,0,100
CC(Nc1nc(-c2ccc3c(c2)NC(=O)CO3)cs1)c1ccccc1 (configuration not stated),6,1.2,112,3,-12,95
O=c1c2ccccc2nc2n1CC/C2=C\c1ccccc1[N+](=O)[O-],-65,0.83,99,12,1,157*
Fc1ccc(F)c(C2=NNC(=Nc3ccccc3F)SC2)c1,-14,5.1*,143*,131,-48,113
CCOC(=O)c1cc(C(=O)Nc2cccc(C)c2)nn1C,-2,6.8*,135*,130,-40,103

# Compound activity: PubChem BioAssay, several laboratories
